For assay [1], the target named is 3',5'-cyclic-AMP phosphodiesterase 4D (Homo sapiens, UniProt Q08499). Kind of assay: Inhibition of human full-length PDE4D7 using AM-Cyclic-3',5'-AMP after 60 mins by fluorescence polarization assay.
The species entered for assay [2] is Homo sapiens. Nature of the assay: Selectivity ratio of IC50 for human full-length PDE4B1 to IC50 for human full-length PDE4D7.
The target in assay [3] is Phosphodiesterase 4 (Homo sapiens, UniProt P27815+Q08499+Q07343+Q08493). Kind of assay: Inhibition of core catalytic domains of human PDE4 using AM-Cyclic-3',5'-AMP after 60 mins by fluorescence polarization assay. The assay is classed as protein assay. A general note: Fluorescence polarisation rises when a labelled molecule tumbles more slowly, as on binding a larger partner.

For assay [4], the target named is 3',5'-cyclic-AMP phosphodiesterase 4B (Homo sapiens, UniProt Q07343). Kind of assay: Inhibition of human full-length PDE4B1 using AM-Cyclic-3',5'-AMP after 60 mins by fluorescence polarization assay.
The species entered for assay [5] is Homo sapiens. Kind of assay: Selectivity ratio of IC50 for PDE4B2 (unknown origin) to IC50 for PDE4D3 (unknown origin).
The species named for assay [6] is Homo sapiens. Nature of the assay: Selectivity ratio of IC50 for PDE4B2 (unknown origin) to IC50 for PDE4D4 (unknown origin).
For assay [7], the target named is Dual specificity calcium/calmodulin-dependent 3',5'-cyclic nucleotide phosphodiesterase 1A (Homo sapiens) (UniProt P54750). Nature of the assay: Inhibition of human PDE1A using AM-Cyclic-3',5'-AMP at 10 uM after 60 mins by fluorescence polarization assay. The method, boiled down: (§1)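 Recombinant human PDE isoforms in 40 mM MOPS pH 7.5, 0.5 mM EDTA, 15 mM MgCl2, 0.15 mg/mL BSA, 1 mM DTT, 0.05% Proclin 200. […] Final DMSO 1%; 60 min at 25 °C. Binding agent was added, then 1 h more. Fluorescence polarization read at ex 360/em 480 nm. IC50 or single-concentration % inhibition; mean of two experiments.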

Assay [8] concerns the target High affinity 3',5'-cyclic-AMP phosphodiesterase 7A (Homo sapiens) (UniProt Q13946). The conditions noted are these: 10 uM.
Assay [9] concerns the target Dual 3',5'-cyclic-AMP and -GMP phosphodiesterase 11A (Homo sapiens) (UniProt Q9HCR9). Particulars: 10 uM.
Assay [10] deals with cGMP-dependent 3',5'-cyclic phosphodiesterase (Homo sapiens) (UniProt O00408). Particulars: 10 uM.
In assay [11] the target is cGMP-specific 3',5'-cyclic phosphodiesterase (Homo sapiens) (UniProt O76074). Kind of assay: Inhibition of human PDE5A using AM-Cyclic-3',5'-AMP at 10 uM after 60 mins by fluorescence polarization assay. The method, boiled down: as §1
Assay [12] concerns the target High affinity cAMP-specific and IBMX-insensitive 3',5'-cyclic phosphodiesterase 8A (Homo sapiens) (UniProt O60658). Nature of the assay: Inhibition of human PDE8A1 using AM-Cyclic-3',5'-AMP at 10 uM after 60 mins by fluorescence polarization assay. The method, boiled down:
as §1

Assay [13] has as its target cGMP-inhibited 3',5'-cyclic phosphodiesterase 3B (Homo sapiens) (UniProt Q13370). Particulars: 10 uM.
For assay [14], the target named is cAMP and cAMP-inhibited cGMP 3',5'-cyclic phosphodiesterase 10A (Homo sapiens) (UniProt Q9Y233). Nature of the assay: Inhibition of human PDE10A2 using AM-Cyclic-3',5'-AMP at 10 uM after 60 mins by fluorescence polarization assay. The method, boiled down: as §1
Assay [15] addresses High affinity cGMP-specific 3',5'-cyclic phosphodiesterase 9A (Homo sapiens) (UniProt O76083). Nature of the assay: Inhibition of human PDE9A2 using AM-Cyclic-3',5'-AMP at 10 uM after 60 mins by fluorescence polarization assay. The method, boiled down: as §1
The species named for assay [16] is Homo sapiens. Kind of assay: Selectivity ratio of IC50 for PDE4B1 (unknown origin) to IC50 for PDE4D7 (unknown origin).
For assay [17], the species on record is Homo sapiens. Kind of assay: Selectivity ratio of IC50 for PDE4B (unknown origin) to IC50 for PDE4D (unknown origin).

Sequence of 3',5'-cyclic-AMP phosphodiesterase 4D (Q08499 whole entry): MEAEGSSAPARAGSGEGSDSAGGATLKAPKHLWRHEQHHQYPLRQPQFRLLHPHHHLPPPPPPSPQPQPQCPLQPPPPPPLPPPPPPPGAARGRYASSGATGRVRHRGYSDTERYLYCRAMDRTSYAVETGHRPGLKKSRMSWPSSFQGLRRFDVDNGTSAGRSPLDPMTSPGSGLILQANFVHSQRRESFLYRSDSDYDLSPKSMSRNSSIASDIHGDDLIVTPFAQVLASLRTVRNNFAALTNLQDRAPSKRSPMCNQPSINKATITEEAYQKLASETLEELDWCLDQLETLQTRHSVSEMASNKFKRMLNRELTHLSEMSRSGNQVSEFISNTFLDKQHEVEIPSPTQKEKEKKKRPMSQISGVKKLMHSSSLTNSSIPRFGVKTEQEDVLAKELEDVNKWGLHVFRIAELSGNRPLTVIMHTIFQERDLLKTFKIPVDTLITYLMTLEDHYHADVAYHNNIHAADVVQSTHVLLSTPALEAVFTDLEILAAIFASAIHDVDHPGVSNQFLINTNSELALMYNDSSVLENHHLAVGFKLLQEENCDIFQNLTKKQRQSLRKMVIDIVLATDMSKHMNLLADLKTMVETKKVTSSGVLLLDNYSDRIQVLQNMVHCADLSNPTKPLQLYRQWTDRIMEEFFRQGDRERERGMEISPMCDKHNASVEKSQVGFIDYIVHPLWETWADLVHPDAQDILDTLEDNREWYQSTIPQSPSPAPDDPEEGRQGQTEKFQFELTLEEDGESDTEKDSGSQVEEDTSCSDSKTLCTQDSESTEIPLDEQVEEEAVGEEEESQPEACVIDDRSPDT
Sequence of 3',5'-cyclic-AMP phosphodiesterase 4B (Q07343 whole entry): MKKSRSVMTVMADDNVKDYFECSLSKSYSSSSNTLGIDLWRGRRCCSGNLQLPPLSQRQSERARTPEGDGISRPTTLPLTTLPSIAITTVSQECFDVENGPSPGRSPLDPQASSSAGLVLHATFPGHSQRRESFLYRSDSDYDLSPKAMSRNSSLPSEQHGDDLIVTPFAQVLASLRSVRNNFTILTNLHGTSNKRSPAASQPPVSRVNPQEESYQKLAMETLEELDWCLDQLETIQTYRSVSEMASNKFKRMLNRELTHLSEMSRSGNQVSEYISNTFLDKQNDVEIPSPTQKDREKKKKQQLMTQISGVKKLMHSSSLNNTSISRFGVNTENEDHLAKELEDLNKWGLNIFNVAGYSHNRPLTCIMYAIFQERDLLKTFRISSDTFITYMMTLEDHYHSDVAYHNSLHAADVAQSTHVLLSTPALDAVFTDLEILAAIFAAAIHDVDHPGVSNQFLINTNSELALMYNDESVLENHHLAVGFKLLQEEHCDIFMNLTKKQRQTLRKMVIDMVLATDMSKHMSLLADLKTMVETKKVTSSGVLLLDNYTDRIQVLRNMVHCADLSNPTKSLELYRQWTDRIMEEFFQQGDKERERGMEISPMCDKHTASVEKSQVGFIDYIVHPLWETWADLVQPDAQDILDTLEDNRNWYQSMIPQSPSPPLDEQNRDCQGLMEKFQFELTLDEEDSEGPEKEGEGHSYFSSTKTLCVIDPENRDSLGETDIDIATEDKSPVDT
Sequence of Dual 3',5'-cyclic-AMP and -GMP phosphodiesterase 11A (Homo sapiens) (Q9HCR9 whole entry, looked up): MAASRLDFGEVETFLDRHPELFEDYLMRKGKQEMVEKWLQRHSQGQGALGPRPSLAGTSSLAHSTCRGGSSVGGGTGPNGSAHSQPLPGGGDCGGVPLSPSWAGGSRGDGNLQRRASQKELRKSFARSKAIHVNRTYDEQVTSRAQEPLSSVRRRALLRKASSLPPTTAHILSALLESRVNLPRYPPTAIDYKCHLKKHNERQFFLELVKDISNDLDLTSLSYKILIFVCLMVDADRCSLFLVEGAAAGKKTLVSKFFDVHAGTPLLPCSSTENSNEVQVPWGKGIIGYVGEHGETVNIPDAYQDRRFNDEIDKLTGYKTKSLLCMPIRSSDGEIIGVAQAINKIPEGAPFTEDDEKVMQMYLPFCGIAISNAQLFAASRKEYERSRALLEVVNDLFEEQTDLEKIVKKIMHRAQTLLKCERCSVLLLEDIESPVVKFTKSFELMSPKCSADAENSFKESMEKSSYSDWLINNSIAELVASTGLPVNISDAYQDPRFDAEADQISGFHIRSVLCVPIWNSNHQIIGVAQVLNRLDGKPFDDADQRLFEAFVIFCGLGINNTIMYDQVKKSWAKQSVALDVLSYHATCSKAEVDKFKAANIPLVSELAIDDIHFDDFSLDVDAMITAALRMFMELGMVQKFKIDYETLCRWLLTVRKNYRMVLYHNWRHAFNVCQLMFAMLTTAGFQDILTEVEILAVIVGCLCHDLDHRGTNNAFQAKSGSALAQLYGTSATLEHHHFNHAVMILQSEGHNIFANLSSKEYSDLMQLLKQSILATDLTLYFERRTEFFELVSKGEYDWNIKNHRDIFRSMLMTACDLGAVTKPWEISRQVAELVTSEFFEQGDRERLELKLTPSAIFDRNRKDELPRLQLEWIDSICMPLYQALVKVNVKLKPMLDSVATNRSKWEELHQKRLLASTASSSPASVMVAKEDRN
Sequence of Dual specificity calcium/calmodulin-dependent 3',5'-cyclic nucleotide phosphodiesterase 1A (Homo sapiens) (P54750 whole entry, canonical isoform): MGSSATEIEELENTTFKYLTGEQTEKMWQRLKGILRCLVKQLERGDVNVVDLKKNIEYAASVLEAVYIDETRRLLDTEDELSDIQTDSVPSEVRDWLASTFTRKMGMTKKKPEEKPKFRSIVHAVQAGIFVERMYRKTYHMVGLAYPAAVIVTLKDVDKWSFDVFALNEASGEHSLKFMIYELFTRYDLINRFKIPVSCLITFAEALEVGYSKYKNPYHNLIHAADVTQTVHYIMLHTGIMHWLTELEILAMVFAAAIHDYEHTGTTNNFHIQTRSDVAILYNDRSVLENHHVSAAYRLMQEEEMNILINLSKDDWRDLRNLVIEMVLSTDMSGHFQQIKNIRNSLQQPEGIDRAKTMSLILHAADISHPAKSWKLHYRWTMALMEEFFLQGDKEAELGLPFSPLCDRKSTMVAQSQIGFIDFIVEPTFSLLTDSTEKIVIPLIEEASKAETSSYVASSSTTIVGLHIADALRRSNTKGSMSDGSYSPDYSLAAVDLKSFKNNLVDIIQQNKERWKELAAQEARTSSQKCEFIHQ
Sequence of cGMP-dependent 3',5'-cyclic phosphodiesterase (Homo sapiens) (O00408 whole entry): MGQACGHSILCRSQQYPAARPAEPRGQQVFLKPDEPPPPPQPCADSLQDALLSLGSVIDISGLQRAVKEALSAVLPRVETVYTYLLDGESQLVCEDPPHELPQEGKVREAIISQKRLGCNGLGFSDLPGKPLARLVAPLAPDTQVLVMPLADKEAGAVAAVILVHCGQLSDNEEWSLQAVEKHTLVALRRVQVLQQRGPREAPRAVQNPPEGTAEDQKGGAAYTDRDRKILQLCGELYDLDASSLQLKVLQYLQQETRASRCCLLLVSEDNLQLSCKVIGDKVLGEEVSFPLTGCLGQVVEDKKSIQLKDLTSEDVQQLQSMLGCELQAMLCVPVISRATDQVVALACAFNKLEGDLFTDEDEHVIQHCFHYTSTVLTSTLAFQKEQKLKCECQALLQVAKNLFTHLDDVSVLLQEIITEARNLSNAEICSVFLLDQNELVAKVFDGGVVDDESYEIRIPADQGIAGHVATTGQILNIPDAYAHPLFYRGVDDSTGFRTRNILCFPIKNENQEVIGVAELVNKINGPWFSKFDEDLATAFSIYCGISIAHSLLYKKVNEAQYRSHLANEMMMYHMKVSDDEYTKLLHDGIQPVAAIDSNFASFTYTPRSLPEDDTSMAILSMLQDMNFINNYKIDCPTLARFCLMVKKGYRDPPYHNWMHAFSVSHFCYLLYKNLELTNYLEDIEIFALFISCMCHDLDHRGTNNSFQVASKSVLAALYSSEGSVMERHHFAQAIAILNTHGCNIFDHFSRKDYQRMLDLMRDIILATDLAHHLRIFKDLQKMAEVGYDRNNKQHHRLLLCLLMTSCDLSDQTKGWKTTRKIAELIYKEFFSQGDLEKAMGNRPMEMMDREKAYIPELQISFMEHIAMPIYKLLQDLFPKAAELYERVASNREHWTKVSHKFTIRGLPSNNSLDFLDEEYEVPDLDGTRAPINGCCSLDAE
Sequence of High affinity 3',5'-cyclic-AMP phosphodiesterase 7A (Homo sapiens) (Q13946 whole entry): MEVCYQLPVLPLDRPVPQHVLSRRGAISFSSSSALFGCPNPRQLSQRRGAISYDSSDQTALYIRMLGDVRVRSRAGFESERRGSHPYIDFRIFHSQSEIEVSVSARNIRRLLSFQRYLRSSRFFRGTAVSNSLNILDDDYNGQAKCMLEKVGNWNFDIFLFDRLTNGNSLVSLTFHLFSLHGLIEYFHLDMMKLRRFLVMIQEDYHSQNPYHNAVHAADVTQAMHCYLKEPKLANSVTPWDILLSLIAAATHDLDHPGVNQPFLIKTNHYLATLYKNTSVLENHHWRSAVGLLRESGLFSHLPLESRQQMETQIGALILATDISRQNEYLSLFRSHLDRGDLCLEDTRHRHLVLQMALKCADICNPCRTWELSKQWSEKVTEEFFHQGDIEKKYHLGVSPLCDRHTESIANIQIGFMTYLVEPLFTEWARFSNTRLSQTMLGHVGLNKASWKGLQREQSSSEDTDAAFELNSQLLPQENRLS
Sequence of High affinity cGMP-specific 3',5'-cyclic phosphodiesterase 9A (Homo sapiens) (O76083 whole entry): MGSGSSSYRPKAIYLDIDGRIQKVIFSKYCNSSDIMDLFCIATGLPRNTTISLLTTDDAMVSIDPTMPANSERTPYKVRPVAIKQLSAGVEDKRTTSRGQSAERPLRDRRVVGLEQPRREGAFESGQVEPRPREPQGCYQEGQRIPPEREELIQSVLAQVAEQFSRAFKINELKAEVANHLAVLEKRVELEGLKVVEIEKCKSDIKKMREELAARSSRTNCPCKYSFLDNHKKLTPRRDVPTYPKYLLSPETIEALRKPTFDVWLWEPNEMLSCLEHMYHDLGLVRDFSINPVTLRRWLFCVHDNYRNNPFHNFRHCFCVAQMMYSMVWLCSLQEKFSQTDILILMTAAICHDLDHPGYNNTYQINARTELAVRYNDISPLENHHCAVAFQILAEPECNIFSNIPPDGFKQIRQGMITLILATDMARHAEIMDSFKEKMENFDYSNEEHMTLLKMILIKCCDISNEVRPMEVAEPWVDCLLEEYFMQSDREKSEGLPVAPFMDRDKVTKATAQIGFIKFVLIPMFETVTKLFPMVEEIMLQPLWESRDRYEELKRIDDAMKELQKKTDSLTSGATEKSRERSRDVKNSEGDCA

For `COc1ccc(CNC(=O)c2ccc(OC)c(OCC3CC3)c2)cc1`, the IC50 in assay [1] stood at 342 nM; in [3], 910 nM; in assay [4] it was 1090 nM. In addition, the Ratio IC50 in assay [2] is 3.2.

With `COc1ccc(/C=N/OCC(O)CNN2CC(C)OC(C)C2)cc1OC1CCCC1` (stereo not drawn), the Ratio IC50 in assay [5] was determined as 85.

With `COc1ccc(CNC(=O)c2ccc(OC(F)F)c(OCC3CC3)c2)cc1`, the IC50 in assay [1] was found to be 108 nM; in assay [3], 410 nM; in assay [4], 301 nM. For the same compound, the Ratio IC50 in [2] came out at 2.8.

For `COc1ccc(CNC(=O)c2ccc(OC)c(OC3CCCC3)c2)cc1`, the half-inhibitory concentration (IC50) in assay [1] amounted to 284 nM; in [3] it was 960 nM; in assay [4], 1030 nM. Also, the Ratio IC50 in assay [2] was 3.6.

For `COc1ccccc1OCCNc1ccc(=O)n(Cc2ccc(OC)c(-c3cccc(Cl)c3)c2)n1`, the Ratio IC50 in assay [6] worked out at 13.

In assay [3], `COc1ccccc1OCCNC(=O)c1ccc(OC(F)F)c(OCC2CC2)c1` returned an IC50 of 6900 nM.

In the case of `COc1ccc(CNC(=O)c2ccc(OC)c(OC3CCCC3)c2)cc1OC`, the IC50 in [3] is over 100000 nM.

In [3], `COc1ccccc1OCCNC(=O)c1ccc(OC)c(OCC2CC2)c1` had an IC50 of 11100 nM. This lies in the double-digit micromolar range.

Turning to `COc1ccc(CNC(=O)c2ccc(OC)c(OCC3CC3)c2)cc1OC`, the IC50 in [3] was over 100000 nM.

In [3], `COc1ccc(CNC(=O)c2ccc(OC(F)F)c(OCC3CC3)c2)cc1OC` returned an IC50 of over 100000 nM.

For `COc1ccc(CNC(=O)c2ccc(OC(F)F)c(OC3CCCC3)c2)cc1`, the inhibition in [7] turned out to be 11%; in [8], 3%; in assay [9], 2%; in assay [10] it was 2%; in assay [11] it was 16%; in assay [12] it was 10%. Further, the figures for the inhibition in [13], in [14] and in [15] were 2%, 1% and 6%, respectively. Besides, the IC50 was determined as 94 nM in assay [1], 1100 nM in assay [3] and 976 nM in [4].

For the compound `COc1ccccc1OCCNC(=O)c1ccc(OC)c(OC2CCCC2)c1`, the IC50 in [3] came to 18300 nM.

For the compound `COc1ccc(CNC(=O)c2ccc(OC(F)F)c(OC3CCCC3)c2)cc1OC`, in [3], the IC50 was over 100000 nM.

Regarding `O=C(NCc1ccccc1)c1ccc(OC(F)F)c(OC2CCCC2)c1`, in assay [3], the IC50 worked out at 2200 nM.

As to `COc1ccc(Cc2ccc(NC(N)=O)cc2)cc1-c1cccc(Cl)c1`, the Ratio IC50 in assay [16] is 54.

As to `COc1ccc([C@H](C)NC(=O)c2cccnc2Oc2ccc(F)cc2)cc1`, in assay [17], the Ratio IC50 came to 142.

For the compound `COc1ccccc1OCCNC(=O)c1ccc(OC(F)F)c(OC2CCCC2)c1`, the IC50 in [3] amounted to 12400 nM.

In assay [3], `O=C(NCc1ccccc1)c1ccc(OC(F)F)c(OCC2CC2)c1` came in with an IC50 of 2100 nM.

One may read the IC50 as the point on the concentration scale where inhibition reaches its midpoint. Low readings indicate greater potency in that assay, high ones weaker potency in that assay. A word on the inhibition: it is the percentage by which the read-out fell short of the control.

These data come from ChEMBL document CHEMBL3627623, “Catecholic amides as potential selective phosphodiesterase 4D inhibitors: Design, synthesis, pharmacological evaluation and structure-activity relationships” (Bioorg Med Chem, 2015).
